Columns and labels:
Format in all cases: functional
NCI-H460 [1] = assay: Anticancer activity against human NCI-H460 cells assessed as cell growth at 100 uM after 48 hrs by sulforhodamine B assay; details: NCI-H460, 48 h, read-out: Activity
CCRF-CEM = assay: Growth inhibition of human CCRF-CEM cells after 48 hrs by sulforhodamine B assay
Procedure, shortened: (§1)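 NCI 60-human-tumor-cell-line panel, with compounds tested over a 5-log dose range. Values are taken from dose-response curves as log10 molar concentrations: GI50 is 50% net growth inhibition, TGI is total growth inhibition, and LC50 is 50% net cell death.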

HL-60(TB) = assay: Growth inhibition of human HL-60(TB) cells after 48 hrs by sulforhodamine B assay; details: HL-60, 48 h
Procedure, shortened: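 Tested only on compounds active in a three-line prescreen, in the NCI 60-human-tumour-cell-line panel over a 5-log dose range. Values come from dose–response curves as log10 molar GI50, the concentration inhibiting 50% net cell growth. Log10 TGI (total growth inhibition) and log10 LC50 (50% net cell death) were derived too. Mean graph midpoints include insensitive lines at the highest concentration tested.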

SR = assay: Growth inhibition of human SR cells after 48 hrs by sulforhodamine B assay
Procedure, shortened: (§2)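 Run in the NCI 60-human-tumour-cell-line panel, tested over a 5-log dose range. Dose–response curves gave three values per cell line, each as a log10 molar concentration: GI50 (50% inhibition of net cell growth), TGI (total inhibition of net growth) and LC50 (50% net cell death). The mean graph midpoint is the arithmetic mean over all lines, with insensitive lines entered at the highest concentration tested.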

MOLT-4 = assay: Growth inhibition of human MOLT4 cells after 48 hrs by sulforhodamine B assay; details: MOLT-4, 48 h; procedure, shortened: as §1
A549 = assay: Growth inhibition of human A549 cells after 48 hrs by sulforhodamine B assay; details: A549, 48 h; procedure, shortened: as §1
EKVX = assay: Growth inhibition of human EKVX cells after 48 hrs by sulforhodamine B assay; procedure, shortened: as §1
HOP-62 = assay: Growth inhibition of human HOP62 cells after 48 hrs by sulforhodamine B assay; details: HOP-62, 48 h; procedure, shortened: as §1
HOP-92 = assay: Growth inhibition of human HOP92 cells after 48 hrs by sulforhodamine B assay; details: HOP-92, 48 h; procedure, shortened: as §1
NCI-H460 [2] = assay: Growth inhibition of human NCI-H460 cells after 48 hrs by sulforhodamine B assay; details: NCI-H460, 48 h; procedure, shortened: as §1
HCT-15 = assay: Growth inhibition of human HCT15 cells after 48 hrs by sulforhodamine B assay; details: HCT-15, 48 h; procedure, shortened: as §1
HT-29 = assay: Growth inhibition of human HT-29 cells after 48 hrs by sulforhodamine B assay; details: HT-29, 48 h; procedure, shortened: as §1
KM12 = assay: Growth inhibition of human KM12 cells after 48 hrs by sulforhodamine B assay; details: KM12, 48 h; procedure, shortened: as §1
Malme-3M = assay: Growth inhibition of human MALME-3M cells after 48 hrs by sulforhodamine B assay; procedure, shortened: as §1
UACC-257 = assay: Growth inhibition of human UACC257 cells after 48 hrs by sulforhodamine B assay; details: UACC-257, 48 h; procedure, shortened: as §2
IGROV-1 = assay: Growth inhibition of human IGROV1 cells after 48 hrs by sulforhodamine B assay; details: IGROV-1, 48 h; procedure, shortened: as §1
OVCAR-8 = assay: Growth inhibition of human OVCAR8 cells after 48 hrs by sulforhodamine B assay; details: OVCAR-8, 48 h; procedure, shortened: as §1
SK-OV-3 = assay: Growth inhibition of human SKOV3 cells after 48 hrs by sulforhodamine B assay; details: SK-OV-3, 48 h; procedure, shortened: as §1
A498 = assay: Growth inhibition of human A498 cells after 48 hrs by sulforhodamine B assay; details: A498, 48 h; procedure, shortened: as §1
ACHN = assay: Growth inhibition of human ACHN cells after 48 hrs by sulforhodamine B assay
SN12C = assay: Growth inhibition of human SN12C cells after 48 hrs by sulforhodamine B assay; procedure, shortened: as §2
TK-10 = assay: Growth inhibition of human TK10 cells after 48 hrs by sulforhodamine B assay; details: TK-10, 48 h; procedure, shortened: as §2
UO-31 = assay: Growth inhibition of human UO31 cells after 48 hrs by sulforhodamine B assay; details: UO-31, 48 h; procedure, shortened: as §2
PC-3 = assay: Growth inhibition of human PC3 cells after 48 hrs by sulforhodamine B assay; details: PC-3, 48 h; procedure, shortened: as §1
DU-145 = assay: Growth inhibition of human DU145 cells after 48 hrs by sulforhodamine B assay; details: DU-145, 48 h; procedure, shortened: as §1
BT-549 = assay: Growth inhibition of human BT549 cells after 48 hrs by sulforhodamine B assay; details: BT-549, 48 h; procedure, shortened: as §1
T47D = assay: Growth inhibition of human T47D cells after 48 hrs by sulforhodamine B assay; procedure, shortened: as §2
MCF7 = assay: Growth inhibition of human MCF7 cells after 48 hrs by sulforhodamine B assay; details: MCF7, 48 h; procedure, shortened: as §1
[3] = read-out: pLC50 (the source's name) (converted)

SMILES: COc1ccc(Oc2nc3cc(N)cc(N)c3nc2-c2ccccc2)cc1
- growth at 100 µM (NCI-H460 [1]): -48%
- GI50 (CCRF-CEM): 2.95 µM
- LC50 (CCRF-CEM): > 100 µM
- TGI (CCRF-CEM; read-out: pTGI (converted)): 12.6 µM
- GI50 (HL-60(TB)): 15.5 µM
- LC50 (HL-60(TB)): > 100 µM
- TGI (HL-60(TB); read-out: pTGI (converted)): > 100 µM
- GI50 (SR): 18.6 µM
- LC50 (concentration giving 50% net cell death) (SR): > 100 µM
- TGI (SR; read-out: pTGI (converted)): > 100 µM
- GI50 (MOLT-4): 5.37 µM
- LC50 (MOLT-4): > 100 µM
- TGI (MOLT-4; read-out: pTGI (converted)): 93.3 µM
- GI50 (A549): 37.2 µM
- LC50 (A549): > 100 µM
- TGI (A549; read-out: pTGI (converted)): > 100 µM
- GI50 (EKVX): 24.5 µM
- LC50 (50% net cell kill) (EKVX): > 100 µM
- TGI (EKVX; read-out: pTGI (converted)): 63.1 µM
- GI50 (HOP-62): 19.5 µM
- LC50 (HOP-62): 87.1 µM
- TGI (HOP-62; read-out: pTGI (converted)): 40.7 µM
- LC50 (50% net cell death) (HOP-92): 77.6 µM
- TGI (HOP-92; read-out: pTGI (converted)): 8.13 µM
- GI50 (NCI-H460 [2]): 30.9 µM
- LC50 (50% net cell kill) (NCI-H460 [2]): > 100 µM
- TGI (NCI-H460 [2]; read-out: pTGI (converted)): > 100 µM
- GI50 (HCT-15): 52.5 µM
- LC50 (HCT-15): > 100 µM
- TGI (HCT-15; read-out: pTGI (converted)): > 100 µM
- GI50 (HT-29): 39.8 µM
- LC50 (HT-29): > 100 µM
- TGI (HT-29; read-out: pTGI (converted)): > 100 µM
- GI50 (KM12): 37.2 µM
- LC50 (50% net cell kill) (KM12): > 100 µM
- TGI (KM12; read-out: pTGI (converted)): > 100 µM
- GI50 (Malme-3M): 51.3 µM
- CC50 (Malme-3M; [3]): > 100 µM
- TGI (Malme-3M; read-out: pTGI (converted)): > 100 µM
- GI50 (UACC-257): > 100 µM
- CC50 (UACC-257; [3]): > 100 µM
- TGI (UACC-257; read-out: pTGI (converted)): > 100 µM
- GI50 (IGROV-1): 25.1 µM
- CC50 (IGROV-1; [3]): > 100 µM
- TGI (IGROV-1; read-out: pTGI (converted)): > 100 µM
- GI50 (OVCAR-8): 32.4 µM
- CC50 (OVCAR-8; [3]): > 100 µM
- TGI (OVCAR-8; read-out: pTGI (converted)): > 100 µM
- GI50 (SK-OV-3): 25.7 µM
- CC50 (SK-OV-3; [3]): > 100 µM
- TGI (SK-OV-3; read-out: pTGI (converted)): 55 µM
- GI50 (A498): 49 µM
- CC50 (A498; [3]): > 100 µM
- TGI (A498; read-out: pTGI (converted)): > 100 µM
- GI50 (ACHN): 36.3 µM
- CC50 (ACHN; [3]): > 100 µM
- TGI (ACHN; read-out: pTGI (converted)): > 100 µM
- GI50 (SN12C): 50.1 µM
- CC50 (SN12C; [3]): > 100 µM
- TGI (SN12C; read-out: pTGI (converted)): > 100 µM
- GI50 (TK-10): 53.7 µM
- CC50 (TK-10; [3]): > 100 µM
- TGI (TK-10; read-out: pTGI (converted)): > 100 µM
- GI50 (UO-31): 28.2 µM
- CC50 (UO-31; [3]): > 100 µM
- TGI (UO-31; read-out: pTGI (converted)): > 100 µM
- GI50 (PC-3): 15.1 µM
- CC50 (PC-3; [3]): > 100 µM
- TGI (PC-3; read-out: pTGI (converted)): > 100 µM
- GI50 (DU-145): 69.2 µM
- CC50 (DU-145; [3]): > 100 µM
- TGI (DU-145; read-out: pTGI (converted)): > 100 µM
- GI50 (BT-549): 32.4 µM
- CC50 (BT-549; [3]): > 100 µM
- TGI (BT-549; read-out: pTGI (converted)): > 100 µM
- GI50 (T47D): 15.1 µM
- CC50 (T47D; [3]): > 100 µM
- TGI (T47D; read-out: pTGI (converted)): 97.7 µM
- GI50 (MCF7): 47.9 µM
- CC50 (MCF7; [3]): > 100 µM
- TGI (MCF7; read-out: pTGI (converted)): > 100 µM

Source: ChEMBL document CHEMBL1137710, “Synthesis and in vitro antitumor activity of new quinoxaline derivatives” (2009)
